Data on seven compounds can be found in ChEMBL document CHEMBL3808312, “Bioactive Constituents of Glycyrrhiza uralensis (Licorice): Discovery of the Effective Components of a Traditional Herbal Medicine” (J Nat Prod, 2016).

Data set [1] addresses T1, Tyrosinase (Homo sapiens) (UniProt P14679).
T1 sequence (whole entry): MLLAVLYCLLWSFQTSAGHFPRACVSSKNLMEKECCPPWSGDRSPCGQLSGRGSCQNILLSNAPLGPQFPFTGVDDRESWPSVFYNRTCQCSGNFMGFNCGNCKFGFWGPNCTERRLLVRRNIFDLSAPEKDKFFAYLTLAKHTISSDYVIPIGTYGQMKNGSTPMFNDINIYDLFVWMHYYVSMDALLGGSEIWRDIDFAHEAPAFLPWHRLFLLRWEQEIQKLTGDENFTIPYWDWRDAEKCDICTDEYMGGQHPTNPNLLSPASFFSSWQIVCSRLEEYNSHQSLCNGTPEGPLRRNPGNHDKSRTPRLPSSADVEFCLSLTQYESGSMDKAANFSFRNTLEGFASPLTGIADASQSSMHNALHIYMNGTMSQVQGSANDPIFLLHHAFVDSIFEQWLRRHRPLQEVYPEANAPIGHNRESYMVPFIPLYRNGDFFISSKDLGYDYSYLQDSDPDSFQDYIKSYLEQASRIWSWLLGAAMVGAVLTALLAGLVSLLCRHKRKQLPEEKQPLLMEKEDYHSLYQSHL
As to the kind of experiment: Inhibition of tyrosinase (unknown origin) using L-tyrosine as substrate assessed as oxidation of L-tyrosine at 20 uM after 15 mins. An outline of the steps: (§1)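 Tyrosinase at 333 U/mL (stock) in 45 mM sodium phosphate, pH 6.6, with 2 mM L-tyrosine (stock). Incubated 37 °C for 15 min; oxidation read at 492 nm. Screened at 20 μM; dose-response for IC50. Glyasperin C positive control.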

Data set [2] addresses T2, Tyrosinase (Homo sapiens, UniProt P14679).
T2 sequence (P14679 whole entry): T1 sequence (whole entry)
As to the kind of experiment: Inhibition of tyrosinase (unknown origin) using L-tyrosine as substrate assessed as oxidation of L-tyrosine after 15 mins. Summed up: as §1

Data set [3] concerns MDCK. As to the kind of experiment: Cytotoxicity against MDCK cells after 36 hrs. Type of data set: cell-based, Canis lupus familiaris. To be noted: dog.
In data set [4] the target is T3, Tyrosine-protein phosphatase non-receptor type 1 (Homo sapiens, UniProt P18031).
T3 sequence (P18031 whole entry): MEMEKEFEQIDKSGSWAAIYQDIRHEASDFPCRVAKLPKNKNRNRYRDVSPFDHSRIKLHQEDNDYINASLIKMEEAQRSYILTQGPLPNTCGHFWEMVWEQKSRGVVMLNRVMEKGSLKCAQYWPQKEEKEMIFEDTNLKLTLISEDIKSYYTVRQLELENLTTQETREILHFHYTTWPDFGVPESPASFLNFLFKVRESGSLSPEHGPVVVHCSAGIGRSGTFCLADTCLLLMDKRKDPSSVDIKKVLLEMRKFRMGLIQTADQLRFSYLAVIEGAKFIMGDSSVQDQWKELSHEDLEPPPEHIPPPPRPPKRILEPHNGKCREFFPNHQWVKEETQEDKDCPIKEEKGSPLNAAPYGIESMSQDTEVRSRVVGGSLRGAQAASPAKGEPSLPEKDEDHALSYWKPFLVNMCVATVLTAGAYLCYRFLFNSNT
As to the kind of experiment: Inhibition of recombinant human PTP1B assessed as hydrolysis of p-nitrophenyl phosphate.

The subject of data set [5] is HepG2. As to the kind of experiment: Cytotoxicity against human HepG2 cells assessed as reduction in cell viability after 24 hrs by MTS assay. Type of data set: functional, cell-based. The settings on record: HepG2, 24 h. An outline of the steps:
(§2)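 Cells seeded at 5 × 10^3/well and cultured overnight, then exposed to compounds for 24 h. Viability read by MTS. Media: SW480 in RPMI1640, A549 in DMEM, MCF7 in MEM. […] Irinotecan positive control.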
On the technique in general: Formazan colour is commonly taken as a measure of viable cells.

In data set [6] the test system is SW480. As to the kind of experiment: Cytotoxicity against human SW480 cells assessed as reduction in cell viability after 24 hrs by MTS assay. To be noted: SW480, 24 h. The format is functional, cell-based. Summed up:
as §2

The target of data set [7] is T4, Tyrosine-protein phosphatase non-receptor type 1 (Homo sapiens) (UniProt P18031).
T4 sequence (whole entry): T3 sequence (P18031 whole entry)
As to the kind of experiment: Inhibition of recombinant human PTP1B assessed as hydrolysis of p-nitrophenyl phosphate at 25 uM after 30 mins relative to control.

Data set [8] has as its target Acetylcholinesterase (Homo sapiens, UniProt P22303). As to the kind of experiment: Inhibition AChE (unknown origin) using ATCI as substrate assessed as hydrolysis of ATCI at 25 uM measured every 1 min for 10 times. An outline of the steps:
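Commercial AChE (added as 0.025 U/mL solution) in Tris-HCl (30 mM, pH 8.0) with DTNB (added as 0.26 mM) and ATCI substrate (added as 0.2 mM); 200 μL mixture at room temperature. Thiocholine release read at 405 nm every min, 10 reads; linear slope taken as rate. Screening at 25 μM; galanthamine positive control.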

For data set [9], the system named is A549. As to the kind of experiment: Cytotoxicity against human A549 cells assessed as reduction in cell viability after 24 hrs by MTS assay. The settings on record: A549, 24 h. Type of data set: functional, cell-based. An outline of the steps:
as §2

The test system of data set [10] is MCF7. As to the kind of experiment: Cytotoxicity against human MCF7 cells assessed as reduction in cell viability after 24 hrs by MTS assay. The format is functional, cell-based. To be noted: MCF7, 24 h. An outline of the steps:
as §2

The test system of data set [11] is RAW264.7. As to the kind of experiment: Antiinflammatory activity in mouse RAW264.7 cells assessed as inhibition of LPS-induced nitric oxide production at 10 uM after 24 hrs by Griess assay. The format is functional. The settings on record: RAW264.7, 24 h. Summed up: (§3)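 RAW264.7 cells plated at 1.2 × 10^5/well in RPMI1640 and co-treated with compound and 1 μg/mL LPS for 24 h. Nitrite in medium read with Griess reagent (sulfanilamide/naphthylethylenediamine, phosphoric acid) after 15 min at 37 °C, absorbance 540 nm. […] Curcumin positive control.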
Background: Griess reagent forms a coloured azo dye with nitrite.

Data set [12] concerns RAW264.7. As to the kind of experiment: Antiinflammatory activity in mouse RAW264.7 cells assessed as inhibition of LPS-induced nitric oxide production after 24 hrs by Griess assay. The format is functional, cell-based. To be noted: RAW264.7, 24 h. An outline of the steps: as §3
For data set [13], the target named is T5, Nuclear factor erythroid 2-related factor 2 (Homo sapiens) (UniProt Q16236).
T5 sequence (whole entry): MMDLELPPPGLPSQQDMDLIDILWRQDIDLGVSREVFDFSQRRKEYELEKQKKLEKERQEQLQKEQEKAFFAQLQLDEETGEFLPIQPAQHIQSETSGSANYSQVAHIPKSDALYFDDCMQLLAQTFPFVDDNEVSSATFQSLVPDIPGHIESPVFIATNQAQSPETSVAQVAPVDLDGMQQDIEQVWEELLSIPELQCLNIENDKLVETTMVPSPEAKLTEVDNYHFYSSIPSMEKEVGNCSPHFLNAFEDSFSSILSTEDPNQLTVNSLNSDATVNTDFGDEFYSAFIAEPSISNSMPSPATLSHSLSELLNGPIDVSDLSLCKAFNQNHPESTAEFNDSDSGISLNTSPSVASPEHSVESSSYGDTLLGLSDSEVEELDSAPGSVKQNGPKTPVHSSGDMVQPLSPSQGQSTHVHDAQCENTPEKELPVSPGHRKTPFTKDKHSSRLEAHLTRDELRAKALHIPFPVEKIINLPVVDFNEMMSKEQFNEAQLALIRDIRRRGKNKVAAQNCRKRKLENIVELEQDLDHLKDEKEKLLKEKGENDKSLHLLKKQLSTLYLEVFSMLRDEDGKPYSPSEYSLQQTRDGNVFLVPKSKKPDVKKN
As to the kind of experiment: Activation of NRF2 transcription in human HepG2C8 cells at 100 uM after 6 hrs by luciferase reporter gene assay relative to control. The format is cell-based.

For data set [14], the target named is T5, Nuclear factor erythroid 2-related factor 2 (Homo sapiens). As to the kind of experiment: Activation of NRF2 transcription in human HepG2C8 cells at 10 uM after 6 hrs by luciferase reporter gene assay relative to control. The format is cell-based. Summed up:
(§4)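 Luciferase reporter in HepG2C8 cells, which are HepG2 stably transfected with an Nrf2 luciferase reporter and grown in MEM. Screened at 10 μM, with dose-response over 2.5−40 μM. Activity expressed as fold of control. tBHQ positive control.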
In general terms: Reporter assays use an easily measured gene product as a stand-in for the process of interest.

The subject of data set [15] is SW480. As to the kind of experiment: Inhibition of NFkappaB transcription in human SW480 cells at 10 uM by luciferase reporter gene assay. The format is cell-based. An outline of the steps:
(§5)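 SW480 cells (RPMI1640) stably transfected with an NF-κB luciferase reporter. […] MG132 positive control.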

In data set [16] the test system is SW480. As to the kind of experiment: (§6) Inhibition of NFkappaB transcription in human SW480 cells at by luciferase reporter gene assay. The format is cell-based. Summed up:
as §5

Data set [17] can be described thus: as §6. The format is cell-based. Summed up: as §5
Data set [18] has as its system Influenza A virus. As to the kind of experiment: Antiviral activity against Influenza A virus A/WSN/33(H1N1) infected in MDCK cells at 100 uM preincubated with virus for 15 mins followed by cells addition measured at 36 hrs post infection. The format is functional, A/WSN/1933(H1N1). Summed up:
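MDCK canine kidney cells grown in DMEM and infected with influenza A/WSN/33 (H1N1). Compounds screened at 100 μM. Oseltamivir phosphate served as the positive control.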

The test system of data set [19] is HepG2. As to the kind of experiment: Toxicity in human HepG2 cells at 20 to 40 uM. Type of data set: cell-based. To be noted: hepg2, 40 µM.
The target of data set [20] is T5, Nuclear factor erythroid 2-related factor 2 (Homo sapiens). As to the kind of experiment: Activation of NRF2 transcription in human HepG2C8 cells after 6 hrs by luciferase reporter gene assay. Type of data set: cell-based. Summed up:
as §4

Each structure is given as a SMILES string.

Acetylcholinesterase, sequence (P22303 whole entry): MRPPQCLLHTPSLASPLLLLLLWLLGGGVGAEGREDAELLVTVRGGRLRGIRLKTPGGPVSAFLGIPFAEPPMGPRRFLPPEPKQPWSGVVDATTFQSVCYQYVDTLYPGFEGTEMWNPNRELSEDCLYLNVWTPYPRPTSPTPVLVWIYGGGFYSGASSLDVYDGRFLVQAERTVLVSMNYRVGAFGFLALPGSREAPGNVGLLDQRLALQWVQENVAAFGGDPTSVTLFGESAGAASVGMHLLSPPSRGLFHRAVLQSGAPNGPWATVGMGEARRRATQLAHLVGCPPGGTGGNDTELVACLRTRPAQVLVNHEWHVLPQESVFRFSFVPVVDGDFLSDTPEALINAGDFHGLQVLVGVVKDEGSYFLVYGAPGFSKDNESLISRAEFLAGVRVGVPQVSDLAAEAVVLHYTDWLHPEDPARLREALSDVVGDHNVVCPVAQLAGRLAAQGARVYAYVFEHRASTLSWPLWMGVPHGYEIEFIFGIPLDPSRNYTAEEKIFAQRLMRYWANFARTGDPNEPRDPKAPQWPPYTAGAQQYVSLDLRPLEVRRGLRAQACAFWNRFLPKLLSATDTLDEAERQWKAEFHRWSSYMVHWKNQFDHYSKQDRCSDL

Broadly, the inhibition is the share of the control response that was lost under treatment. Broadly, the IC50 is the concentration that gives 50% inhibition. With `COc1c(CC=C(C)C)c(O)cc2c1C[C@H](c1ccc(O)cc1O)CO2` [GLYASPERIN C], in [1], the inhibition is more than 95%. Besides, the IC50 in data set [2] came to 0.177 µM.
Regarding `CC(C)=CCc1c(O)ccc(-c2coc3cc(O)c(CC=C(C)C)c(O)c3c2=O)c1O`, the Activity entry in data set [3] is listed as “Toxic”. Also, the IC50 was determined as 0.4 µM in [4]; 1.1 µM in [5]; 6.4 µM in data set [6]; 7.1 µM in [9]; 6 µM in data set [10]. Moreover, the inhibition is more than 95% in [7] and 71% in [8].
`COc1c(-c2ccc(O)c(CC=C(C)C)c2)oc2cc(O)cc(O)c2c1=O`: the inhibition at 10 µM in data set [11] was more than 50%. In addition, in data set [7], the inhibition amounted to 85%. In data set [12], the IC50 was 12.1 µM.
In the case of `O=c1c(O)c(-c2ccc(O)cc2)oc2cc(O)cc(O)c12` [KAEMPFEROL], the inhibition in data set [1] was more than 95%. Further, in data set [2], the IC50 was 1 µM.
As for `CC(C)(C)c1cc(O)ccc1O`, the fold change (FC) in data set [13] came to 4.34; in data set [14], 1.51.
`COc1c(CC=C(C)C)c(O)cc2oc(-c3ccc(O)cc3O)cc12` [LICOCOUMARONE]: the inhibition was more than 30% in data set [15], “Dose-dependent effect” in [16] and more than 90% in data set [7]. The IC50 is 5.1 µM in [17] and 8.5 µM in data set [12]. Besides, the Activity in data set [18] is given as more than 30%.
`CC(C)=CCc1c(O)cc2occ(-c3ccc(O)cc3O)c(=O)c2c1O` [UNCINANONE A]: the Activity result in data set [19] is “Toxic”; in data set [20] it was “Dose-dependent effect”; in data set [18], more than 30%. In data set [14], this compound yielded a fold change (FC) of 6.68.
